Data on three compounds can be found in ChEMBL document CHEMBL4680134, “Structural optimization of natural product nordihydroguaretic acid to discover novel analogues as AcrB inhibitors” (Eur J Med Chem, 2020).

Series [1] in a line: Growth inhibition of Escherichia coli BW25113 expressing AcrB at 512 ug/ml after 18 hrs by broth microdilution assay. The note with it: dose 512 µg/ml. In outline:
(§1)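 MIC determined by 96-well broth microdilution in E. coli BW25113 expressing AcrB ((+)AcrB) and an isogenic acrB-deleted strain ((-)AcrB). Used to set the compound concentrations for synergy testing that produce no direct antibacterial effect.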
(In general: In broth dilution the organism is exposed to a series of concentrations in liquid medium.)

Series [2] in a line: Growth inhibition of Escherichia coli harboring AcrB deletion mutant at 64 ug/ml after 18 hrs by broth microdilution assay. The following applies: dose 64 µg/ml. In outline:
as §1

Series [3] has as its target T1, Multidrug efflux pump subunit AcrB (Escherichia coli (strain K12)) (UniProt P31224).
T1 sequence (whole entry): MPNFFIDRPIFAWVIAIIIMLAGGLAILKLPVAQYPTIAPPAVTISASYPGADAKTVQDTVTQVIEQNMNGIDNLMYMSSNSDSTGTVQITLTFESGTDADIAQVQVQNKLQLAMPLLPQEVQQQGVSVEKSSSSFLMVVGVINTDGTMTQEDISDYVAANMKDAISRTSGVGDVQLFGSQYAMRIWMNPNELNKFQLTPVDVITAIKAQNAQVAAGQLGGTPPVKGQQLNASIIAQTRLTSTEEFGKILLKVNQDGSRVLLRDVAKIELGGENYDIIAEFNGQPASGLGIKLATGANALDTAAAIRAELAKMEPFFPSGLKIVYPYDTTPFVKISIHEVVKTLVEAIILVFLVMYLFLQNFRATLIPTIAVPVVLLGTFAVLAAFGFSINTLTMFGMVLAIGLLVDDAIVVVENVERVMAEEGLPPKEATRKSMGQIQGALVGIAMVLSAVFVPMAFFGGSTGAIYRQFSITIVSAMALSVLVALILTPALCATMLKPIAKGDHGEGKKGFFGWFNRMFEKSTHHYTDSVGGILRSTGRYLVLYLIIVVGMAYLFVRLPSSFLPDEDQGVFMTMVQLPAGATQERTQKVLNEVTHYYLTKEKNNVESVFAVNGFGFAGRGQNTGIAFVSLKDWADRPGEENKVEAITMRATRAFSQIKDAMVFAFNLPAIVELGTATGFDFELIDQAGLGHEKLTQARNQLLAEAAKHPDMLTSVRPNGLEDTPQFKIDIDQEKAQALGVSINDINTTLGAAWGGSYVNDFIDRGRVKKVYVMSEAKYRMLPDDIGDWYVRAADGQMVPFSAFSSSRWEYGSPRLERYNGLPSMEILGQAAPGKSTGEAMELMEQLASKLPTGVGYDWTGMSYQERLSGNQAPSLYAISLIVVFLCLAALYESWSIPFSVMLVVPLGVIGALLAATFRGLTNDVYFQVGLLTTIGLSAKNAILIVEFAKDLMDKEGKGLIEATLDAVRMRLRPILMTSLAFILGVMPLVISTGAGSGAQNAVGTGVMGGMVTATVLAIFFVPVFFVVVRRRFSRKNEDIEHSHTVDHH
In words: Inhibition of AcrB in Escherichia coli BW25113 assessed as potentiation of chloramphenicol induced antibacterial activity by measuring chloramphenicol MIC at 16 ug/ml measured after 18 hrs by checkerboard titration method (reference value: 8 ug/ml). The note with it: dose 16.0 µg/ml.

Series [4] addresses T1, Multidrug efflux pump subunit AcrB (Escherichia coli (strain K12)). In words: Inhibition of AcrB in Escherichia coli BW25113 assessed as potentiation of chloramphenicol induced antibacterial activity by measuring chloramphenicol MIC at 32 ug/ml measured after 18 hrs by checkerboard titration method (reference value: 8 ug/ml). The following applies: dose 32.0 µg/ml.
For series [5] the target is unchanged. In words: Inhibition of AcrB in Escherichia coli BW25113 assessed as potentiation of chloramphenicol induced antibacterial activity by measuring chloramphenicol MIC at 64 ug/ml measured after 18 hrs by checkerboard titration method (reference value: 8 ug/ml). The following applies: dose 64.0 µg/ml.
Series [6] has the same target. The series can be described thus: Inhibition of AcrB in Escherichia coli BW25113 assessed as potentiation of chloramphenicol induced antibacterial activity by measuring chloramphenicol MIC at 128 ug/ml measured after 18 hrs by checkerboard titration method (reference value: 8 ug/ml). The note with it: dose 128.0 µg/ml.
For series [7] the target is unchanged. In words: Inhibition of AcrB in Escherichia coli BW25113 assessed as potentiation of erythromycin induced antibacterial activity by measuring erythromycin MIC at 16 ug/ml measured after 18 hrs by checkerboard titration method (reference value: 64 ug/ml). The note with it: dose 16.0 µg/ml.
For series [8] the target is unchanged. In words: Inhibition of AcrB in Escherichia coli BW25113 assessed as potentiation of erythromycin induced antibacterial activity by measuring erythromycin MIC at 128 ug/ml measured after 18 hrs by checkerboard titration method (reference value: 64 ug/ml). The note with it: dose 128.0 µg/ml.
The target is the same in series [9]. The series can be described thus: Inhibition of AcrB in Escherichia coli BW25113 assessed as potentiation of tetraphenylphosphonium induced antibacterial activity by measuring tetraphenylphosphonium MIC at 32 ug/ml measured after 18 hrs by checkerboard titration method (reference value: 1024 ug/ml). The note with it: dose 32.0 µg/ml.
Series [10] has the same target. The series can be described thus: Inhibition of AcrB in Escherichia coli BW25113 assessed as potentiation of tetraphenylphosphonium induced antibacterial activity by measuring tetraphenylphosphonium MIC at 64 ug/ml measured after 18 hrs by checkerboard titration method (reference value: 1024 ug/ml). The note with it: dose 64.0 µg/ml.
For series [11] the target is unchanged. The series can be described thus: Inhibition of AcrB in Escherichia coli BW25113 assessed as potentiation of tetraphenylphosphonium induced antibacterial activity by measuring tetraphenylphosphonium MIC at 128 ug/ml measured after 18 hrs by checkerboard titration method (reference value: 1024 ug/ml). The following applies: dose 128.0 µg/ml.
Series [12] shares this target. In words: Inhibition of AcrB in Escherichia coli BW25113 assessed as potentiation of levofloxacin induced antibacterial activity by measuring levofloxacin MIC at 16 ug/ml measured after 18 hrs by checkerboard titration method (reference value: 0.06 ug/ml). The note with it: dose 16.0 µg/ml.
Series [13] has the same target. The series can be described thus: Inhibition of AcrB in Escherichia coli BW25113 assessed as potentiation of levofloxacin induced antibacterial activity by measuring levofloxacin MIC at 32 ug/ml measured after 18 hrs by checkerboard titration method (reference value: 0.06 ug/ml). The note with it: dose 32.0 µg/ml.
Series [14] has the same target. The series can be described thus: Inhibition of AcrB in Escherichia coli BW25113 assessed as potentiation of levofloxacin induced antibacterial activity by measuring levofloxacin MIC at 64 ug/ml measured after 18 hrs by checkerboard titration method (reference value: 0.06 ug/ml). The note with it: dose 64.0 µg/ml.
Series [15] shares this target. In words: Inhibition of AcrB in Escherichia coli BW25113 assessed as potentiation of levofloxacin induced antibacterial activity by measuring levofloxacin MIC at 128 ug/ml measured after 18 hrs by checkerboard titration method (reference value: 0.06 ug/ml). The note with it: dose 128.0 µg/ml.
Series [16] shares this target. The series can be described thus: Inhibition of AcrB in Escherichia coli BW25113 assessed as potentiation of rifampicin induced antibacterial activity by measuring rifampicin MIC at 32 ug/ml measured after 18 hrs by checkerboard titration method (reference value: 16 ug/ml). The following applies: dose 32.0 µg/ml.
Series [17] shares this target. In words: Inhibition of AcrB in Escherichia coli BW25113 assessed as potentiation of rifampicin induced antibacterial activity by measuring rifampicin MIC at 64 ug/ml measured after 18 hrs by checkerboard titration method (reference value: 16 ug/ml). The following applies: dose 64.0 µg/ml.

For the compound `Nc1ccccc1C(=O)NCCc1ccc(O)c(O)c1`, the “growth inhibition (GI)” value in series [1] and in series [2] was “Non-Toxic” each time. Moreover, the MIC in [3] stood at 8 µg/mL; in series [4], 8 µg/mL; in series [5] it was 4 µg/mL; in series [6] it was 4 µg/mL; in series [7], 64 µg/mL; in series [8], 32 µg/mL. Moreover, the MIC in [9] stood at 1020 µg/mL; in [10], 1020 µg/mL; in series [11] it was 512 µg/mL; in series [12] it was 0.06 µg/mL; in [13], 0.06 µg/mL; in series [14], 0.06 µg/mL. Besides, the MIC in series [15] came out at 0.06 µg/mL; in series [16] it was 16 µg/mL; in [17], 16 µg/mL.

On to `Oc1ccc(CCCc2ccc(O)c(O)c2)cc1O`, for which the “growth inhibition (GI)” value in [1] and in [2] was “Non-Toxic” in each case. Moreover, the MIC came to 8 µg/mL in [3]; 8 µg/mL in series [4]; 8 µg/mL in series [5]; 8 µg/mL in [6]; 64 µg/mL in series [7]; 32 µg/mL in series [8]. For the same compound, the MIC in series [9] worked out at 1020 µg/mL; in series [10] it was 512 µg/mL; in series [11], 512 µg/mL; in series [12], 0.06 µg/mL; in series [13], 0.06 µg/mL; in series [14] it was 0.06 µg/mL. Further, the MIC turned out to be 0.06 µg/mL in series [15], 16 µg/mL in series [16] and 16 µg/mL in [17].

Consider `O=C(NCCc1ccc(O)c(O)c1)c1ccccc1O`, for which the “growth inhibition (GI)” value in series [1] and in series [2] was “Non-Toxic” each time. The MIC in [3] was 8 µg/mL; in series [4], 8 µg/mL; in [5], 8 µg/mL; in series [6], 4 µg/mL; in series [7], 64 µg/mL; in series [8], 64 µg/mL. The MIC stood at 1020 µg/mL in series [9]; 512 µg/mL in series [10]; 512 µg/mL in series [11]; 0.06 µg/mL in series [12]; 0.03 µg/mL in [13]; 0.03 µg/mL in series [14]. Also, the MIC in series [15] amounted to 0.03 µg/mL; in [16] it was 16 µg/mL; in series [17], 16 µg/mL.
